Most compounds without a hit are left out; they make up all but 1.9% or so of the library.
SR-BI DiI inh = mouse SR-BI HDL lipid transfer inhibition; ldlA[mSR-BI] CHO cells, DiI-HDL uptake fluorescence, 3 h; Q61009; actives 0.96% (n = 320,000); inhibition, % at 12.5 µM; AID 488896;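 active = mean replicate inhibition of at least 70% and a set share of replicates each scoring 70 or more; inconclusive = meets just one of the two criteria; inactive = fails both criteria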
Target sequence (Q61009 whole entry, looked up): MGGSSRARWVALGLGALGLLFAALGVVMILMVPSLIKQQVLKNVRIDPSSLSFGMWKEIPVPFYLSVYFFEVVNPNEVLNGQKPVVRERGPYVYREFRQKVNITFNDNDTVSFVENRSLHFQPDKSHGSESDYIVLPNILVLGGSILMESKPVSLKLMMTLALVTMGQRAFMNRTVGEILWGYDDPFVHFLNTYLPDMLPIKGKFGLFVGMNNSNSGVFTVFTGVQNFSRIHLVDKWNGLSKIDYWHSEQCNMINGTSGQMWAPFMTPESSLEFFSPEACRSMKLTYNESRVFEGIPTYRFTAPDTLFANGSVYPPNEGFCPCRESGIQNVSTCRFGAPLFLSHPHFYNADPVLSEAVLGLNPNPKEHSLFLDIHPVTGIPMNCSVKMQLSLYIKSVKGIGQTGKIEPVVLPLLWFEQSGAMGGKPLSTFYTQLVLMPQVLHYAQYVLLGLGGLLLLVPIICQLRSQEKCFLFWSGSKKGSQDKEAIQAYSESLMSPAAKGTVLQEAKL
N-glyco inh = N-linked glycosylation inhibition | D54 ERlucT glycosylation luciferase reporter, 24 h; percent of 100 nM tunicamycin response | reporter increase, % at 12.5 µM | actives 0.23% (n = 360,000) | AID 588692;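 active = mean luciferase reporter signal, scaled so untreated is 0 and the glycosylation-blocking control 100, at or above a set limit in every replicate; inconclusive = mean reaches the limit but not every replicate does; inactive = mean below the limit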;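 note: luciferase carries N-glycosylation sites so blocking glycosylation raises the light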
Rtt109 HAT inh = inhibitors of Candida albicans Rtt109/Vps75 histone acetyltransferase. Q5AAJ8. purified Rtt109/Vps75, ThioGlo CoA-SH fluorescence, 4 h. inhibition, % at 34.9 µM. actives 0.16% (n = 330,000). AID 540336;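 active = inhibition of at least 50% in every replicate; inconclusive = best replicate reaches 50% inhibition but some replicates fall short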
HIV Env fusion = HIV envelope-mediated fusion inhibition | HeLa-JRFL Env/CEM21 cell fusion, luciferase | inhibition, % at 12.3 µM | actives 1.1% (n = 360,000);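 active = mean replicate inhibition score of at least 50 and every replicate individually at or above 50; inconclusive = only one of the two criteria met; inactive = mean below 50 and not all replicates reaching 50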
PglD inh = blocks C. jejuni PglD acetyltransferase activity. purified PglD enzyme, DTNB colorimetric CoA detection. inhibition, % at 12.5 µM. actives 0.098% (n = 360,000); in the data active = inhibition above about 16%, passing the limit was not always enough; inconclusive = no clear call, values can overlap the other calls
SR-BI uptake up = enhances SR-BI lipid uptake from DiI-HDL; CHO ldlA[mSR-BI] cells, DiI-HDL uptake fluorescence, 3 h; 100 = double the neutral-control signal; activation, % at 12.5 µM; actives 0.096% (n = 320,000);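 active = mean replicate activation of at least 60% and every replicate at or above 60%; inconclusive = mean or all-replicate condition met, but not both; inactive = mean below 60% and not all replicates reaching 60%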
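Assay system: LDL receptor-deficient CHO ldlA cells overexpressing murine SR-BI / Medium: BSA-supplemented, HEPES-buffered Ham's F12, pH 7.4 / Probe or stimulus: DiI-labelled HDL at 10 µg/mL final / Timing: compound with DiI-HDL co-incubation, 3 h at 37 °C / Technique: bottom-read cell fluorescence after medium removal, ex 550/em 595 nm / Measure: HDL uptake via cellular fluorescence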
Large screens that a line does not name were inactive.

O=C(NC1CCCCC1)C(c1ccc(C(F)(F)F)cc1)n1c(=O)c(-c2ccccc2)nc2ccccc21 (centres undefined)	none (no result: SR-BI DiI inh, N-glyco inh, Rtt109 HAT inh, PglD inh, SR-BI uptake up)
C[C@@H]1CCCCO[C@@H](CN(C)C(=O)Nc2ccc(C(F)(F)F)cc2)[C@H](C)CN([C@@H](C)CO)C(=O)c2cc(NC(=O)c3ccccc3)ccc2O1	none (no result: SR-BI DiI inh, N-glyco inh, Rtt109 HAT inh, SR-BI uptake up)
Cc1ccc(S(=O)(=O)N2CCC(=O)N(CCOCc3ccc(Cl)cc3)CC2)cc1	HIV Env fusion 56
O=C(C[n+]1cc(-c2ccc(Cl)c(Cl)c2)n2c1CCC2)N1c2ccccc2Sc2ccccc21	Rtt109 HAT inh 57.1 (no result: HIV Env fusion, PglD inh)
CC(C)n1c(/C=C/[C@H](O)C[C@H](O)CC(=O)O)c(-c2ccc(F)cc2)c2ccccc21	N-glyco inh 104 (no result: HIV Env fusion)
CC1=Nc2ccccc2N=C(NC(=O)c2ccccc2)C1c1ccc(Cl)cc1 (centres undefined)	HIV Env fusion 69
COc1cccc(NC(=O)C[C@@H]2CC[C@@H]3[C@@H](COc4ccc(NC(=O)C5CCCCC5)cc4C(=O)N3C)O2)c1	none (no result: SR-BI DiI inh, N-glyco inh, Rtt109 HAT inh, SR-BI uptake up)
CC1=C(C(=O)OCC(Cl)(Cl)Cl)N2C(=O)C(NC(=O)Cc3ccccc3)C2SC1 (centres undefined)	SR-BI DiI inh 78
Cc1ccc2nc(/C(C#N)=C/c3cn[nH]c3-c3ccc(F)cc3)[nH]c2c1	N-glyco inh 32 (no result: HIV Env fusion, PglD inh)
C[C@H](CO)N1C[C@H](C)[C@H](CN(C)C(=O)Nc2ccc(F)cc2)Oc2ccc(N(C)C)cc2C1=O	none (no result: SR-BI DiI inh, N-glyco inh, Rtt109 HAT inh, SR-BI uptake up)
C[C@H](CO)N1C[C@H](C)[C@H](CN(C)C(=O)Nc2ccccc2)Oc2ncc(C3=CCCCC3)cc2C1=O	none (no result: SR-BI DiI inh, N-glyco inh, Rtt109 HAT inh, SR-BI uptake up)
COc1ccc(S(=O)(=O)Nc2ccc3c(c2)C(=O)N([C@@H](C)CO)C[C@@H](C)[C@H](CN(C)Cc2ccccc2)OCCCC[C@H](C)O3)cc1	none (no result: SR-BI DiI inh, N-glyco inh, Rtt109 HAT inh, SR-BI uptake up)
COc1cc(C(=O)Nc2nnc(C3CC3)s2)ccc1OCc1c(C)noc1C	SR-BI DiI inh 88 (no result: PglD inh)
COc1ccc(C2C(=O)c3ccccc3C2=Nc2ccc(Br)cc2)cc1 (centres undefined)	SR-BI DiI inh 94
COc1cc(OC)cc(C(=O)N2CCN(C(=O)c3ccc(-c4ccccc4)cc3)CC2)c1	SR-BI DiI inh 79 (no result: PglD inh)
O=C(N[C@H]1CC[C@H](CCNC(=O)C2CCC2)O[C@@H]1CO)c1ccncc1	none (no result: SR-BI DiI inh, N-glyco inh, Rtt109 HAT inh, SR-BI uptake up)
Cn1nc(C(F)(F)F)c2cc(C(=O)Nc3ccc(Cl)cc3)sc21	SR-BI DiI inh 83 (no result: HIV Env fusion)
Cc1ccccc1N1CCN(C2CCCN(C(=O)c3noc4c3CCCC4)C2)CC1 (centres undefined)	SR-BI DiI inh 83 (no result: HIV Env fusion)
Cc1cccc(COCC(Cc2ccccc2)N2CCN(C(=O)c3ccc(Cl)c(Cl)c3)CCC2=O)c1 (centres undefined)	HIV Env fusion 95
CC(C)NC(=O)N(C)C[C@H]1Oc2ccc(NC(=O)Nc3cccc4ccccc34)cc2C(=O)N([C@@H](C)CO)C[C@H]1C	none (no result: SR-BI DiI inh, N-glyco inh, Rtt109 HAT inh, SR-BI uptake up)
COc1cc2c(cc1OC)CN(c1ccc(-c3ccccc3OC)nn1)CC2	none (no result: HIV Env fusion)
Cc1cc(C)c2nc3nc(C)c(C)cc3c(N)c2c1	N-glyco inh 95 (no result: PglD inh)
O=C([C@@H]1N[C@@H]2c3ccc(C4=CCCC4)c(=O)n3C[C@@H]2[C@H]1CO)N1CCc2ccccc2C1	none (no result: SR-BI DiI inh, N-glyco inh, Rtt109 HAT inh, HIV Env fusion, SR-BI uptake up)
O=C(N/N=C/c1sc2ccccc2c1O)c1ccccc1	SR-BI DiI inh 118 (no result: HIV Env fusion)
COc1ccc(CN(C)C[C@H]2Oc3ccc(NC(=O)Nc4ccc(C(F)(F)F)cc4)cc3CC(=O)N([C@H](C)CO)C[C@H]2C)cc1	none (no result: SR-BI DiI inh, N-glyco inh, Rtt109 HAT inh, SR-BI uptake up)
O=C(Nc1ccc(Cl)cc1)Nc1nc(-c2ccccc2)cs1	none (no result: PglD inh)
CCN(CC)C(=O)c1sc2[nH]c(=S)n(-c3ccccc3)c(=O)c2c1C	none (no result: HIV Env fusion)
COc1ccc(-c2ccc(C#N)c(SCC(=O)Nc3sc4c(c3C#N)CCC4)n2)cc1	none (no result: SR-BI DiI inh, HIV Env fusion, SR-BI uptake up)
COc1ccc(NC(=O)C(Cc2ccccc2)n2cccc2)cc1 (centres undefined)	none (no result: PglD inh)
C[C@H](CO)N1C[C@H](C)[C@@H](CN(C)Cc2ccccc2)Oc2ccc(NC(=O)Nc3ccc(F)cc3)cc2CC1=O	none (no result: SR-BI DiI inh, N-glyco inh, Rtt109 HAT inh, SR-BI uptake up)
C[C@@H]1CN([C@H](C)CO)C(=O)c2cc(-c3cccc(F)c3)cnc2O[C@H]1CN(C)S(=O)(=O)c1cccc(F)c1	none (no result: SR-BI DiI inh, N-glyco inh, Rtt109 HAT inh, SR-BI uptake up)
COc1ccc(C(=O)N2CCN(C(=O)c3ccc(-c4ccccc4)cc3)CC2)cc1OC	none (no result: PglD inh)
CC(C)CC(COCc1ccc(C(F)(F)F)cc1)N1CCN(C(=O)c2ccc(C(F)(F)F)cc2)CCC1=O (centres undefined)	HIV Env fusion 57.5
O=C(O)C1CCc2sc3[nH]c(=S)n(-c4ccccc4)c(=O)c3c21 (centres undefined)	Rtt109 HAT inh 105
Cc1nc2ccc3nc(NC(=O)c4ccc5c(c4)OCCO5)sc3c2s1	none (no result: HIV Env fusion)
CCOc1ccc(-n2c(=O)c3c(C)c(C(=O)N(C)C)sc3n(CC(=O)Nc3ccccc3F)c2=O)cc1	none (no result: PglD inh)

Screening results from PubChem.
